Holding throughout (type): cell-based
Test [1] concerns the target T1, Transient receptor potential cation channel subfamily M member 8 (Rattus norvegicus, UniProt Q8R455). The test is described as follows: Antagonist activity at recombinant rat TRPM8 stably expressed in HEK293 cells assessed as inhibition of menthol-induced intracellular calcium level by Fluo-4NW probe based fluorescence assay. In short, it runs like this:
(§1)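 Fluo-4 NW calcium imaging in HEK293 cells expressing human or rat TRPM8. Agonist was 500 nM icilin or 100 μM menthol, with test compound at 0.1–10 μM. IC50 was taken from concentration–response curves. Mean ± SEM, n = 3, N = 3.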

The target in test [2] is T2, Transient receptor potential cation channel subfamily M member 8 (Homo sapiens, UniProt Q7Z2W7). The test is described as follows: Antagonist activity at recombinant human TRPM8 stably expressed in HEK293 cells assessed as inhibition of menthol-induced intracellular calcium level by Fluo-4NW probe based fluorescence assay. An outline of the steps:
as §1
A general note: Calcium flux is commonly read through the fluorescence of an indicator in the cells.
Target sequence in this assay (Q7Z2W7 whole entry): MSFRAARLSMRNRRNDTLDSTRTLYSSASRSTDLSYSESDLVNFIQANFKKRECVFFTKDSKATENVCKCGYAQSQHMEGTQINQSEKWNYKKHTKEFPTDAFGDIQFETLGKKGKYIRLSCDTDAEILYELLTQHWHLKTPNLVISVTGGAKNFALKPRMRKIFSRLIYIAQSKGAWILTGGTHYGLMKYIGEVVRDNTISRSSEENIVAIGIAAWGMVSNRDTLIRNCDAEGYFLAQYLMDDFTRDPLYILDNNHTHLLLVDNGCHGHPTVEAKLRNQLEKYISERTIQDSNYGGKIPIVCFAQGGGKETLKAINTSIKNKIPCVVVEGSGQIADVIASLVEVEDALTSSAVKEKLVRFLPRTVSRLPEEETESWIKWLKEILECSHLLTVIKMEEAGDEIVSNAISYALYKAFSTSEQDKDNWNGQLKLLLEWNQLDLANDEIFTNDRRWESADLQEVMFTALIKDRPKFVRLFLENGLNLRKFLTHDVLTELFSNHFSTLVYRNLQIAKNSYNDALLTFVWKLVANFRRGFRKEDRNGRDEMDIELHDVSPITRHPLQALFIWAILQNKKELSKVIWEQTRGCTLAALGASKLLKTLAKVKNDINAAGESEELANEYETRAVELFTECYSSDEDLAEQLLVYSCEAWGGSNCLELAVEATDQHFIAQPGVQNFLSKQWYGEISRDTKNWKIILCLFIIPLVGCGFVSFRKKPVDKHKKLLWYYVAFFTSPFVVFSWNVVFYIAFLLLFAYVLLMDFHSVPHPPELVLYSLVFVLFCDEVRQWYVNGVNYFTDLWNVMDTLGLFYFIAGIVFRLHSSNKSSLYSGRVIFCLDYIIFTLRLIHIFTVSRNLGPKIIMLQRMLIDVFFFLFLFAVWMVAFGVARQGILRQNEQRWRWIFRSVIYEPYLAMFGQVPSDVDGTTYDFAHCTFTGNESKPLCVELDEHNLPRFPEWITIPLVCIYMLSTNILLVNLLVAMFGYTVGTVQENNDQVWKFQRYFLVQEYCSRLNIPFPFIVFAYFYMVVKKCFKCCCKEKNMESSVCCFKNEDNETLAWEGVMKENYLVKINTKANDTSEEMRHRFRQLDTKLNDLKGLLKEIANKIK

Test [3] concerns the target Transient receptor potential cation channel subfamily V member 1 (Homo sapiens) (UniProt Q8NER1). Put plainly: Antagonist activity at recombinant human TRPV1 stably expressed in HEK293 cells assessed as inhibition of capsaicin-induced calcium flux at 267 uM preincubated for 5 mins followed by capsaicin addition and measured after 180 secs by Fluo-8 Calcium dye based fluorescence assay relative to control. As to conditions: time 8.0 min. An outline of the steps:
(§2)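 Ca2+ flux assay in HEK293 cells stably expressing human TRPA1 or TRPV1. Test compound was given at 66.7–333 μM, then cells were challenged with agonist at its EC80: AITC 10 μM for TRPA1, capsaicin 0.1 μM for TRPV1. % inhibition is normalized to the EC80 agonist response. n = 3.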

Test [4] shares this target. Put plainly: Antagonist activity at recombinant human TRPV1 stably expressed in HEK293 cells assessed as inhibition of capsaicin-induced calcium flux at 133 uM preincubated for 5 mins followed by capsaicin addition and measured after 180 secs by Fluo-8 Calcium dye based fluorescence assay relative to control. The conditions noted are these: time 8.0 min. An outline of the steps: as §2

For test [5] the target is unchanged. Put plainly: Agonist activity at recombinant human TRPV1 stably expressed in HEK293 cells at 66.7 uM measured after 180 secs by Fluo-8 Calcium dye based fluorescence assay relative to control. As to conditions: time 180.0 sec. In short, it runs like this: (§3)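 Ca2+ flux assay in HEK293 cells stably expressing human TRPA1 or TRPV1. Test concentrations were 66.7–333 μM, applied alone. Response is expressed as % activation, normalized to the Emax agonist concentration: AITC 300 μM for TRPA1, capsaicin 3 μM for TRPV1. n = 3.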

Test [6] addresses Transient receptor potential cation channel subfamily A member 1 (Homo sapiens) (UniProt O75762). Put plainly: Agonist activity at recombinant human TRPA1 stably expressed in HEK293 cells at 133 uM measured after 180 secs by Fluo-8 Calcium dye based fluorescence assay relative to control. The conditions noted are these: time 180.0 sec. In short, it runs like this: as §3
For test [7] the target is unchanged. The test is described as follows: Agonist activity at recombinant human TRPA1 stably expressed in HEK293 cells at 66.7 uM measured after 180 secs by Fluo-8 Calcium dye based fluorescence assay relative to control. The conditions noted are these: time 180.0 sec. An outline of the steps:
as §3

In test [8] the target is T2, Transient receptor potential cation channel subfamily M member 8. The test is described as follows: Antagonist activity at recombinant human TRPM8 transiently expressed in HEK293 cells assessed as inhibition of menthol-induced calcium flux by whole-cell patch-clamp electrophysiological method. An outline of the steps: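 Whole-cell patch clamp of HEK293 cells transiently transfected with human TRPM8. Currents were evoked by 500 μM menthol and recorded at +80 mV. Test compound was applied at 1 nM–0.1 mM. Currents were normalized and fitted for IC50. n = 3 cells, SEM.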
Target sequence in this assay (Q7Z2W7 whole entry): as above

For test [9], the target named is T1, Transient receptor potential cation channel subfamily M member 8. Put plainly: Antagonist activity at recombinant rat TRPM8 stably expressed in HEK293 cells assessed as inhibition of icilin-induced intracellular calcium level by Fluo-4NW probe based fluorescence assay. In short, it runs like this: as §1
The species entered for test [10] is Homo sapiens. Put plainly: Selectivity ratio of IC50 for antagonist activity at human TRPA1 stably expressed in HEK293 cells to IC50 for antagonist activity at recombinant human TRPM8 stably expressed in HEK293 cells.
Test [11] deals with Transient receptor potential cation channel subfamily A member 1 (Homo sapiens) (UniProt O75762). Put plainly: Agonist activity at recombinant human TRPA1 stably expressed in HEK293 cells at 333 uM measured after 180 secs by Fluo-8 Calcium dye based fluorescence assay relative to control. As to conditions: time 180.0 sec. An outline of the steps: as §3
Test [12] deals with Transient receptor potential cation channel subfamily V member 1 (Homo sapiens) (UniProt Q8NER1). Put plainly: Agonist activity at recombinant human TRPV1 stably expressed in HEK293 cells at 333 uM measured after 180 secs by Fluo-8 Calcium dye based fluorescence assay relative to control. As to conditions: time 180.0 sec. In short, it runs like this: as §3
Test [13] has the same target. Put plainly: Antagonist activity at recombinant human TRPV1 stably expressed in HEK293 cells assessed as inhibition of capsaicin-induced calcium flux at 66.7 uM preincubated for 5 mins followed by capsaicin addition and measured after 180 secs by Fluo-8 Calcium dye based fluorescence assay relative to control. The conditions noted are these: time 8.0 min. An outline of the steps:
as §2

Test [14] shares this target. Put plainly: Agonist activity at recombinant human TRPV1 stably expressed in HEK293 cells at 267 uM measured after 180 secs by Fluo-8 Calcium dye based fluorescence assay relative to control. The conditions noted are these: time 180.0 sec. An outline of the steps:
as §3

Test [15] shares this target. Put plainly: Antagonist activity at recombinant human TRPV1 stably expressed in HEK293 cells assessed as inhibition of capsaicin-induced calcium flux at 333 uM preincubated for 5 mins followed by capsaicin addition and measured after 180 secs by Fluo-8 Calcium dye based fluorescence assay relative to control. As to conditions: time 8.0 min. In short, it runs like this: as §2

The target is the same in test [16]. Put plainly: Agonist activity at recombinant human TRPV1 stably expressed in HEK293 cells at 133 uM measured after 180 secs by Fluo-8 Calcium dye based fluorescence assay relative to control. As to conditions: time 180.0 sec. An outline of the steps:
as §3

The target of test [17] is Transient receptor potential cation channel subfamily A member 1 (Homo sapiens) (UniProt O75762). Put plainly: Antagonist activity at recombinant human TRPA1 stably expressed in HEK293 cells assessed as inhibition of AITC-induced calcium flux at 200 uM preincubated for 5 mins followed by AITC addition and measured after 180 secs by Fluo-8 Calcium dye based fluorescence assay relative to control. The conditions noted are these: time 8.0 min. An outline of the steps: as §2

Test [18] addresses Transient receptor potential cation channel subfamily V member 1 (Homo sapiens) (UniProt Q8NER1). The test is described as follows: Antagonist activity at recombinant human TRPV1 stably expressed in HEK293 cells assessed as inhibition of capsaicin-induced calcium flux at 200 uM preincubated for 5 mins followed by capsaicin addition and measured after 180 secs by Fluo-8 Calcium dye based fluorescence assay relative to control. As to conditions: time 8.0 min. An outline of the steps:
as §2

Test [19] concerns the target Transient receptor potential cation channel subfamily A member 1 (Homo sapiens) (UniProt O75762). Put plainly: Agonist activity at recombinant human TRPA1 stably expressed in HEK293 cells at 200 uM measured after 180 secs by Fluo-8 Calcium dye based fluorescence assay relative to control. The conditions noted are these: time 180.0 sec. In short, it runs like this: as §3

The target is the same in test [20]. Put plainly: Agonist activity at recombinant human TRPA1 stably expressed in HEK293 cells at 267 uM measured after 180 secs by Fluo-8 Calcium dye based fluorescence assay relative to control. As to conditions: time 180.0 sec. An outline of the steps:
as §3

The target is the same in test [21]. The test is described as follows: Antagonist activity at recombinant human TRPA1 stably expressed in HEK293 cells assessed as inhibition of AITC-induced calcium flux at 133 uM preincubated for 5 mins followed by AITC addition and measured after 180 secs by Fluo-8 Calcium dye based fluorescence assay relative to control. The conditions noted are these: time 8.0 min. An outline of the steps: as §2

The target is the same in test [22]. Put plainly: Antagonist activity at recombinant human TRPA1 stably expressed in HEK293 cells assessed as inhibition of AITC-induced calcium flux at 267 uM preincubated for 5 mins followed by AITC addition and measured after 180 secs by Fluo-8 Calcium dye based fluorescence assay relative to control. As to conditions: time 8.0 min. An outline of the steps:
as §2

For test [23] the target is unchanged. The test is described as follows: Antagonist activity at recombinant human TRPA1 stably expressed in HEK293 cells assessed as inhibition of AITC-induced calcium flux at 66.7 uM preincubated for 5 mins followed by AITC addition and measured after 180 secs by Fluo-8 Calcium dye based fluorescence assay relative to control. As to conditions: time 8.0 min. In short, it runs like this:
as §2

Test [24] concerns the target Transient receptor potential cation channel subfamily V member 1 (Homo sapiens) (UniProt Q8NER1). The test is described as follows: Agonist activity at recombinant human TRPV1 stably expressed in HEK293 cells at 200 uM measured after 180 secs by Fluo-8 Calcium dye based fluorescence assay relative to control. The conditions noted are these: time 180.0 sec. In short, it runs like this:
as §3

The species named for test [25] is Homo sapiens. The test is described as follows: Selectivity ratio of IC50 for antagonist activity at human TRPV1 stably expressed in HEK293 cells to IC50 for antagonist activity at recombinant human TRPM8 stably expressed in HEK293 cells.
Test [26] has as its target T2, Transient receptor potential cation channel subfamily M member 8. Put plainly: Antagonist activity at recombinant human TRPM8 stably expressed in HEK293 cells assessed as inhibition of icilin-induced intracellular calcium level by Fluo-4NW probe based fluorescence assay. In short, it runs like this: as §1
Target sequence in this assay (Q7Z2W7 whole entry): as above
Test [27] has as its target Transient receptor potential cation channel subfamily A member 1 (Homo sapiens) (UniProt O75762). Put plainly: Antagonist activity at recombinant human TRPA1 stably expressed in HEK293 cells assessed as inhibition of AITC-induced calcium flux at 333 uM preincubated for 5 mins followed by AITC addition and measured after 180 secs by Fluo-8 Calcium dye based fluorescence assay relative to control. As to conditions: time 8.0 min. In short, it runs like this:
as §2

The target of test [28] is T2, Transient receptor potential cation channel subfamily M member 8. Put plainly: Antagonist activity at TRPM8 (unknown origin) expressed in CHO cells assessed as inhibition of D-1607-induced reduction in cell viability by measuring cell viability at 10 uM by celltiter-glo ATP chemiluminescence assay relative to control. As to conditions: filed as antagonist. (In general: Cellular ATP, detected with luciferase, serves as a proxy for viable cell number.)
Target sequence in this assay (Q7Z2W7 whole entry, looked up): as the sequence (Q7Z2W7 whole entry) above

Test [29] has as its target T1, Transient receptor potential cation channel subfamily M member 8. Put plainly: Antagonist activity at recombinant rat TRPM8 stably expressed in HEK293 cells assessed as inhibition of icilin-induced intracellular calcium level preincubated for 5 mins followed by icilin addition by Fluo-4Am dye based fluorescence assay.
In test [30] the target is Transient receptor potential cation channel subfamily A member 1 (Rattus norvegicus, UniProt Q6RI86). Put plainly: Agonist activity at recombinant rat TRPA1 stably expressed in HEK293 cells assessed as increase in intracellular calcium release by Fluo-4AM dye based fluorescence assay.

Transient receptor potential cation channel subfamily V member 1 (Homo sapiens), sequence (Q8NER1 whole entry): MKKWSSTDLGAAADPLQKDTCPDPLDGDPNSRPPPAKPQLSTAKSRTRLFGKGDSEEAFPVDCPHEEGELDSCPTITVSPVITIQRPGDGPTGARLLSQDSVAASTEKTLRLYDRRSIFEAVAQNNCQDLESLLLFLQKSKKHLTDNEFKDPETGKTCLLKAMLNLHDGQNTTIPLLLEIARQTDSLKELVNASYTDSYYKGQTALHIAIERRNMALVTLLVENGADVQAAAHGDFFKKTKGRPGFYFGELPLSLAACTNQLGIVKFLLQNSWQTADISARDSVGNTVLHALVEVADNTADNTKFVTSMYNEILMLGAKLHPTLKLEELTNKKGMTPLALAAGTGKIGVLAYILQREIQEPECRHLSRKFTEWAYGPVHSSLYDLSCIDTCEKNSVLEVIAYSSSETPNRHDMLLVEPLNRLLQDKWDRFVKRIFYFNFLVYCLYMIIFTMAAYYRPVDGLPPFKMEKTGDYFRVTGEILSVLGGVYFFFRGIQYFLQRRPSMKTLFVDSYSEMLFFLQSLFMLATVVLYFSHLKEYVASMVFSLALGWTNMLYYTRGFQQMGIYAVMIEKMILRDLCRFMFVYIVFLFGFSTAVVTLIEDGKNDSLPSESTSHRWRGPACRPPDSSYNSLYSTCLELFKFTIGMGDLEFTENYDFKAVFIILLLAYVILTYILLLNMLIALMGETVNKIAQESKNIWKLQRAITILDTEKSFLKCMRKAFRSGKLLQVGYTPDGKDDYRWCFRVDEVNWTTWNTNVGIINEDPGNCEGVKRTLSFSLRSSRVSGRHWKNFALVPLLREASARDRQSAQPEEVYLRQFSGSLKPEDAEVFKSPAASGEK
Transient receptor potential cation channel subfamily A member 1 (Homo sapiens), sequence (O75762 whole entry): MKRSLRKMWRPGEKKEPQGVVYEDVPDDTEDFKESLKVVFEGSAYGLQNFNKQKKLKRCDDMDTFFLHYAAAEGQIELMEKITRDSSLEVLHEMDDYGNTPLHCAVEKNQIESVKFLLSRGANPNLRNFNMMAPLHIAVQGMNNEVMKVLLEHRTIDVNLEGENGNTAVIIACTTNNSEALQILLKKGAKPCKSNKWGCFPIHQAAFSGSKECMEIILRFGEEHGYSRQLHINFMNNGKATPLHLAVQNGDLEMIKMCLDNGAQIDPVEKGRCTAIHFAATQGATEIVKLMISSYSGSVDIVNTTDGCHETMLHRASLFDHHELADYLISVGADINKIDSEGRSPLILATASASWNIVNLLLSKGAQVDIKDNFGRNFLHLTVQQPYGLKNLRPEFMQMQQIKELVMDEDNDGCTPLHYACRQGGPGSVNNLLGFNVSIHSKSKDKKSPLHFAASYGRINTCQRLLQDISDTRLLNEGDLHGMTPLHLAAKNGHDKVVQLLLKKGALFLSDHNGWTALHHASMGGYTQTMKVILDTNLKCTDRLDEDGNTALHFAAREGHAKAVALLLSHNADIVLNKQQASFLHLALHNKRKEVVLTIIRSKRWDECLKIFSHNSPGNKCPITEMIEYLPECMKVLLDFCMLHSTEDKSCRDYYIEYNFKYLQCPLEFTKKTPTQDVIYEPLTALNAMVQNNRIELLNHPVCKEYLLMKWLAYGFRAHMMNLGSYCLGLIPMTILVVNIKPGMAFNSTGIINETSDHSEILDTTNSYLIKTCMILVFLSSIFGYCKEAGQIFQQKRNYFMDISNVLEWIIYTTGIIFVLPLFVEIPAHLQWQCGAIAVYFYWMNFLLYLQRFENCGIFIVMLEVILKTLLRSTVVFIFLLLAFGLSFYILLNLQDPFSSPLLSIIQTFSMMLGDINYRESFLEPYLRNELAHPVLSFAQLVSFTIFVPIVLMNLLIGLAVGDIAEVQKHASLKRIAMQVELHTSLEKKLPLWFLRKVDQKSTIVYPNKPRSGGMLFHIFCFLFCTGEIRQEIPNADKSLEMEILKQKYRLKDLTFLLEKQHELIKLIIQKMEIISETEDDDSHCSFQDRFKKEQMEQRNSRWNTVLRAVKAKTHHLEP
T1 sequence (Q8R455 whole entry): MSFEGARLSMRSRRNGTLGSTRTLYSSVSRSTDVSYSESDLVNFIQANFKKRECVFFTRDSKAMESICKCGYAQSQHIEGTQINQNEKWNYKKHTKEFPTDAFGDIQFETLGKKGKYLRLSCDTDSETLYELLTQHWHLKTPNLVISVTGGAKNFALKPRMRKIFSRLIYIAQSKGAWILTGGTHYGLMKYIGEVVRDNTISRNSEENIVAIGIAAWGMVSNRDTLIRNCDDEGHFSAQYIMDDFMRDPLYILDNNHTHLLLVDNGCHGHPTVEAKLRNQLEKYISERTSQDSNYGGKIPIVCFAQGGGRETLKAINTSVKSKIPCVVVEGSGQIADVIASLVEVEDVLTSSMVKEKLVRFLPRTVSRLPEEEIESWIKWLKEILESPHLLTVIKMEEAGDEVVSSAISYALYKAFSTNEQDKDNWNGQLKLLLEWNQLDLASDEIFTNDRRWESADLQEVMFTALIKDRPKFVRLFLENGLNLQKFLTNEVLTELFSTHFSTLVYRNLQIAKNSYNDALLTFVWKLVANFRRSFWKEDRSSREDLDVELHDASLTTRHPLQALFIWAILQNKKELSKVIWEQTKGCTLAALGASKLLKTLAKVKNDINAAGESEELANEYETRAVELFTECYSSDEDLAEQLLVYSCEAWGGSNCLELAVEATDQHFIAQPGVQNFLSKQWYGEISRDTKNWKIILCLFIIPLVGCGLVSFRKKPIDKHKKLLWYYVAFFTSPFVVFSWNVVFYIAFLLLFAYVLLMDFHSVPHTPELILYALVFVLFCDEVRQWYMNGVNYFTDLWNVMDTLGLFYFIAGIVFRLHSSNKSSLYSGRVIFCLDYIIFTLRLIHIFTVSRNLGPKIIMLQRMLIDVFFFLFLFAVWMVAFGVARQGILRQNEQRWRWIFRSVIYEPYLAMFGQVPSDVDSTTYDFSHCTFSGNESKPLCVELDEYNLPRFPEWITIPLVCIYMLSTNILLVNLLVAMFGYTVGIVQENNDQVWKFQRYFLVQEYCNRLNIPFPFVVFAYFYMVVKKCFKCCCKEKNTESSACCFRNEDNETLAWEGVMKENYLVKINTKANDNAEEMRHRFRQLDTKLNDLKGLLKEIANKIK

As to `CC(C)[C@@H]1CC[C@@H](C)C[C@H]1NC(=O)c1ccc(-c2ccccc2)cc1`, the IC50 (usually the concentration that inhibits the measured activity by half) in test [1] was determined as 117 nM; in test [2] it was 805 nM; in test [8] it was 700 nM; in [9], 521 nM; in [26], 1800 nM. The inhibition (usually the drop in the measured response relative to a control, in per cent) in test [3] was 6.79%; in [4], -7.44%; in [13], -3.6%; in test [15], 7.64%; in test [17] it was 18.7%; in test [18] it was -5.89%. Moreover, the inhibition in test [21] stood at 24.9%; in test [22] it was 16.8%; in test [23], 18.3%; in test [27] it was 11.9%. The Activity in [5] is 1.3%; in test [6] it was -0.2%; in test [7], -0.83%; in [11] it was 3.4%; in test [12], 7.9%; in test [14], 4.57%. In addition, the Activity was 3.6% in test [16], 0.95% in test [19], 2.1% in test [20] and 4.8% in [24]. The Ratio IC50 in test [10] and in [25] was over 400 in each case.

On to `C=C1[C@H](C)CC[C@@H](C(C)C)[C@@H]1OC(=O)c1ccccc1`, for which, in test [8], the IC50 came to 2000 nM.

In the case of `CC(C)[C@@H]1CC[C@@H](C)C[C@H]1OC(=O)N1CCc2ccccc2C1`, the Activity in test [28] worked out at 112%.

As to `C=C(C)[C@@H]1CCC(C)=C[C@H]1c1c(O)cc(CCC)cc1O` [CANNABIDIVARIN], the IC50 in test [29] was found to be 900 nM. Also, in test [30], the half-maximal effective concentration (EC50) (as a rule, the midpoint of the concentration-response curve) was found to be 420 nM.

Values taken from ChEMBL document CHEMBL4706746, “Structural and in Vitro Functional Characterization of a Menthyl TRPM8 Antagonist Indicates Species-Dependent Regulation” (ACS Med Chem Lett, 2021).
